This is an account of results in ChEMBL document CHEMBL1152522, “RCAI-37, 56, 59, 60, 92, 101, and 102, cyclitol and carbasugar analogs of KRN7000: their synthesis and bioactivity for mouse lymphocytes to produce Th1-biased cytokines” (2009).

Each structure is given as a SMILES string. The source made the active and inactive calls. The calls are words filed in the database; no cut-off is given here.

In test [1] the test system is Mus musculus. Kind of test: Immunostimulatory activity in C57BL/6 mouse assessed as increase in serum IFN-gamma production at 10 ug/mL, iv after 10 to 60 hrs post-injection by ELISA. It counts as functional, organism-based. Summed up: (§1)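 C57BL/6 mice, 8–16 wk old, kept specific pathogen-free. Glycolipid stock (1.0 mg/mL in DMSO) diluted to 10 µg/mL in Dulbecco's PBS just before dosing; 200 µL given iv. Retro-orbital heparinized blood taken at 3, 6, 12, 24, 36, 48 and 60 h for plasma. IFN-γ measured by ELISA; IL-4 and IL-12p70 by cytometric bead array. Mean ± SD of 3 mice; experiment repeated three times.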

The test system of test [2] is Mus musculus. Kind of test: Immunostimulatory activity in C57BL/6 mouse assessed as increase in serum IL4 production at 10 ug/mL, iv after 3 to 24 hrs post-injection by cytometric bead array method. Format: functional, organism-based. An outline of the steps: as §1
For a further test, the system named is PBMC. The experiment in a line: Immunostimulatory activity in human PBMC assessed as increase in IFN-gamma production by ELISA. Format: functional, cell-based. Background: ELISA stands for enzyme-linked immunosorbent assay.
The subject of test [3] is Mus musculus. Kind of test: Immunostimulatory activity in C57BL/6 mouse assessed as increase in serum IL-12p70 production at 10 ug/mL, iv after 3 to 24 hrs post-injection by cytometric bead array method. It counts as functional, organism-based. Summed up:
as §1

Test [4] has as its system Mus musculus. Kind of test: Immunostimulatory activity in C57BL/6 mouse assessed as mild increase in serum IFN-gamma production at 10 ug/mL, iv after 10 to 60 hrs post-injection by ELISA. It counts as functional, organism-based. Summed up: as §1
In test [5] the test system is Mus musculus. The experiment in a line: Immunostimulatory activity in C57BL/6 mouse assessed as increase in serum IFN-gamma production at 10 ug/mL, iv after 24 hrs post-injection by ELISA. Format: functional, organism-based. An outline of the steps: as §1
Test [6] relates to Mus musculus. The experiment in a line: Immunostimulatory activity in C57BL/6 mouse assessed as increase in serum IFN-gamma production at 10 ug/mL, iv after 36 hrs post-injection by ELISA. Format: functional, organism-based. Summed up: as §1
In test [7] the test system is Mus musculus. Kind of test: Ratio of KRN700 to compound activity for increase in serum IL4 production in C57BL/6 mouse at 10 ug/mL, iv after 3 to 24 hrs post-injection by cytometric bead array method. Format: functional.
For test [8], the system named is Mus musculus. Kind of test: Immunostimulatory activity in C57BL/6 mouse assessed as increase in serum IL-12p70 production at 10 ug/mL, iv after 3 hrs post-injection by cytometric bead array method. It counts as functional, organism-based. Summed up:
as §1

Test [9] has as its system Mus musculus. Kind of test: Immunostimulatory activity in C57BL/6 mouse assessed as increase in serum IL-12p70 production at 10 ug/mL, iv after 6 hrs post-injection by cytometric bead array method. Format: functional, organism-based. An outline of the steps: as §1

On to `CCCCCCCCCCCCCCCCCCCCCCCCCC(=O)N[C@@H](CO[C@H]1C[C@H](OC)[C@H](O)[C@H](O)[C@H]1O)[C@H](O)[C@H](O)CCCCCCCCCCCCCC`, for which the result in the test on Mus musculus [1] and in the test on Mus musculus [2] was Active.

With `CCCCCCCCCCCCCCCCCCCCCCCCCC(=O)N[C@@H](CO[C@H]1C[C@H](O)[C@H](O)[C@H](O)[C@H]1O)[C@H](O)[C@H](O)CCCCCCCCCCCCCC`, the outcome in the test on Mus musculus [1], with Mus musculus [2] and with PBMC was Active.

`CCCCCCCCCCCCCCCCCCCCCCCCCC(=O)N[C@@H](CO[C@@H]1[C@H](O)[C@@H](O)[C@@H](O)[C@@H](O)[C@@H]1O)[C@H](O)[C@H](O)CCCCCCCCCCCCCC`: the outcome with Mus musculus [1], with Mus musculus [2] and in the test with Mus musculus [3] was inactive.

For `CCCCCCCCCCCCCCCCCCCCCCCCCC(=O)N[C@@H](CO[C@H]1C[C@H](COC)[C@H](O)[C@H](O)[C@H]1O)[C@H](O)[C@H](O)CCCCCCCCCCCCCC`, in the test with Mus musculus [4], the outcome was Active.

On to `CCCCCCCCCCCCCCCCCCCCCCCCCC(=O)N[C@@H](CO[C@@H]1[C@H](O)[C@@H](O)[C@H](O)[C@@H](O)[C@@H]1O)[C@H](O)[C@H](O)CCCCCCCCCCCCCC`, for which the result with Mus musculus [1], in the test with Mus musculus [2] and in the test on Mus musculus [3] was inactive.

For `CCCCCCCCCCCCCCCCCCCCCCCCCC(=O)N[C@@H](CO[C@H]1C[C@H](CO)[C@H](O)[C@H](O)[C@H]1O)[C@H](O)[C@H](O)CCCCCCCCCCCCCC`, the outcome with Mus musculus [5], in the test on Mus musculus [6], with PBMC, in the test with Mus musculus [8] and in the test on Mus musculus [9] was Active. The Ratio in the test with Mus musculus [7] came to 0.5.

Turning to `C[C@H]1O[C@H](O)[C@H](O)[C@@H](O)[C@H]1O`, the outcome in the test with Mus musculus [1] was Active.

Turning to `CCCCCCCCCCCCCCCCCCCCCCCCCC(=O)N[C@@H](CO[C@H]1C[C@H](C)[C@H](O)[C@H](O)[C@H]1O)[C@H](O)[C@H](O)CCCCCCCCCCCCCC`, the result in the test on Mus musculus [4] was Active.
